Results taken from ChEMBL document CHEMBL3861961, “Effects of Functional Groups and Sugar Composition of Quercetin Derivatives on Their Radical Scavenging Properties” (J Nat Prod, 2016).
Calls of active or inactive are those of the source. No cut-off for these calls is given here.

Legend:
[1] = Antioxidant activity assessed as DPPH free radical scavenging activity at 5 uM after 15 to 60 mins in presence of CuSO4.5H2O; format: functional
Procedure, shortened: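 Samples (0.2 mM in MeOH) mixed 1:1 by volume with CuSO4·5H2O (0.4 mM in MeOH), held 1.5 h at room temperature. DPPH step: 74 μM DPPH final in H2O/MeOH (5/3), sample 5 μM final. Mixture left standing, then absorbance read at 545 nm after 15, 30 and 60 min. Wells without compound were negative controls. At least triplicate.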

[2] = Antioxidant activity assessed as DPPH free radical scavenging activity by measuring remaining DPPH at 5 uM after 15 to 60 mins relative to trolox; format: functional
Procedure, shortened: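 DPPH 74 μM final in H2O/MeOH (5/3), mixed vigorously with sample (0.1 mM stock in MeOH; 5 μM final) and left standing. Absorbance at 545 nm read at 15, 30 and 60 min. Wells without compound served as negative controls. At least three replicates per compound and control.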

[3] = Antioxidant activity assessed as DPPH free radical scavenging activity by measuring decrease in signal intensity at 0.015 mmol measured after 30 mins in presence of 3-Omethylquercetin by 13C-NMR spectroscopy

Compound	Activity [1]	Activity [2]	Activity [3]
COc1cc(-c2oc3cc(O)cc(O)c3c(=O)c2O[C@@H]2O[C@H](CO)[C@@H](O)[C@H](O)[C@H]2O)ccc1O	Active		
O=c1c(O[C@@H]2O[C@H](CO)[C@H](O)[C@H](O)[C@H]2O)c(-c2ccc(O)c(O)c2)oc2cc(O)cc(O)c12	Active	< 70%	
O=C(OC[C@H]1O[C@@H](Oc2c(-c3ccc(O)c(O)c3)oc3cc(O)cc(O)c3c2=O)[C@H](O)[C@@H](O)[C@@H]1O)c1cc(O)c(O)c(O)c1	< 35%		
O=c1c(O)c(-c2ccc(O)c(O)c2)oc2cc(O)cc(O)c12	Active	< 70%	
COC(=O)c1cc(O)c(O)c(O)c1			Active
COc1cc(-c2oc3cc(O)cc(O)c3c(=O)c2O[C@@H]2O[C@H](CO)[C@H](O)[C@H](O)[C@H]2O)ccc1O	Active		
COc1cc(-c2oc3cc(O)cc(O)c3c(=O)c2O)ccc1O	Active		
COc1ccc(-c2oc3cc(O)cc(O)c3c(=O)c2O)cc1O	Active		
O=c1c(O[C@@H]2O[C@H](CO)[C@@H](O)[C@H](O)[C@H]2O)c(-c2ccc(O)c(O)c2)oc2cc(O)cc(O)c12	Active	< 70%	
COc1cc(O)cc2oc(-c3ccc(O)c(O)c3)c(O[C@@H]3O[C@H](CO)[C@@H](O)[C@H](O)[C@H]3O)c(=O)c12	Active	< 70%	
O=C(O[C@H]1[C@H](Oc2c(-c3ccc(O)c(O)c3)oc3cc(O)cc(O)c3c2=O)O[C@H](CO)[C@@H](O)[C@@H]1O)c1cc(O)c(O)c(O)c1	< 35%		
COc1c(-c2ccc(O)c(O)c2)oc2cc(O)cc(O)c2c1=O	Active	< 70%	
COc1cc(O)cc2oc(-c3ccc(O)c(O)c3)c(O)c(=O)c12	Active	< 70%	
O=C(O[C@@H]1[C@@H](O)[C@H](Oc2c(-c3ccc(O)c(O)c3)oc3cc(O)cc(O)c3c2=O)O[C@H](CO)[C@H]1O)c1cc(O)c(O)c(O)c1	< 35%		
COc1cc(O)cc2oc(-c3ccc(O)c(O)c3)c(O[C@@H]3O[C@H](CO)[C@H](O)[C@H](O)[C@H]3O)c(=O)c12	Active	< 70%	
O=C(O[C@H]1[C@H](Oc2c(-c3ccc(O)c(O)c3)oc3cc(O)cc(O)c3c2=O)O[C@H](CO)[C@@H](O)[C@@H]1OC(=O)c1cc(O)c(O)c(O)c1)c1cc(O)c(O)c(O)c1	< 35%		
O=C(O[C@H]1[C@H](O)[C@@H](O)[C@H](Oc2c(-c3ccc(O)c(O)c3)oc3cc(O)cc(O)c3c2=O)O[C@@H]1CO)c1cc(O)c(O)c(O)c1	< 35%		
